Measured values reported in ChEMBL document CHEMBL1212779, “Ceftobiprole is superior to vancomycin, daptomycin, and linezolid for treatment of experimental endocarditis in rabbits caused by methicillin-resistant Staphylococcus aureus” (Antimicrob Agents Chemother, 2010).
≈ marks a conversion by molar mass, not a printed value.

Assays:
Staphylococcus aureus [1] = test: (§1) Antibacterial activity against methicillin-resistant Staphylococcus aureus COL infected New Zealand White rabbit aortic valve endocarditis model assessed as decrease in bacterial colony forming unit in kidney at 18 mg/kg, iv dosed every 24 hrs for 4 days (reference value: 4.4 +/- 1.0 log10CFU per gram tissue); format: functional
Staphylococcus aureus [2] = test: as §1, with “spleen” for “kidney”, “5.1” for “4.4”, “0.9” for “1.0”; format: functional
Staphylococcus aureus [3] = test: as §1, with “vegetation” for “kidney”, “8.4” for “4.4”, “0.7” for “1.0”; format: functional
Oryctolagus cuniculus [4] = test: Plasma concentration in Staphylococcus aureus COL infected New Zealand White rabbit aortic valve endocarditis model at 25 mg/kg, im dosed every 8 hrs for 4 days; format: ADME, organism-based; design: dose 25 mg/kg, route intramuscular; settings: in vivo
How it was run: (§2)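 Rabbits with catheter-induced aortic valve endocarditis received about 1.5 × 10^7 CFU COL iv in 1 ml 0.9% saline 48 h after catheter placement. Dosing started 16–18 h post-infection. Plasma was sampled 1 h post-dose from at least three rabbits per group and assayed by HPLC against plasma standard curves. Each value is the mean of two determinations; detection limit ≤0.5 μg/ml.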

Staphylococcus aureus [5] = test: as §1, with “in vegetation” for “in kidney”, “at 25” for “at 18”, “mg/kg, im” for “mg/kg, iv”, “every 8” for “every 24”, “value: 8.4” for “value: 4.4”, “+/- 0.7” for “+/- 1.0”; format: functional; settings: route intramuscular
Staphylococcus aureus [6] = test: as §1, with “at 25” for “at 18”, “mg/kg, im” for “mg/kg, iv”, “every 8” for “every 24”; format: functional; settings: route intramuscular
Staphylococcus aureus [7] = test: as §1, with “in spleen” for “in kidney”, “at 25” for “at 18”, “mg/kg, im” for “mg/kg, iv”, “every 8” for “every 24”, “value: 5.1” for “value: 4.4”, “+/- 0.9” for “+/- 1.0”; format: functional; settings: route intramuscular
Oryctolagus cuniculus [8] = test: Plasma concentration in Staphylococcus aureus COL infected New Zealand White rabbit aortic valve endocarditis model at 75 mg/kg, sc dosed every 8 hrs for 4 days; format: ADME, organism-based; design: dose 75 mg/kg, route subcutaneous; settings: in vivo; how it was run: as §2
Staphylococcus aureus [9] = test: as §1, with “in vegetation” for “in kidney”, “at 75” for “at 18”, “mg/kg, sc” for “mg/kg, iv”, “every 8” for “every 24”, “value: 8.4” for “value: 4.4”, “+/- 0.7” for “+/- 1.0”; format: functional; settings: route subcutaneous
Staphylococcus aureus [10] = test: as §1, with “at 75” for “at 18”, “mg/kg, sc” for “mg/kg, iv”, “every 8” for “every 24”; format: functional; settings: route subcutaneous
Staphylococcus aureus [11] = test: as §1, with “in spleen” for “in kidney”, “at 75” for “at 18”, “mg/kg, sc” for “mg/kg, iv”, “every 8” for “every 24”, “value: 5.1” for “value: 4.4”, “+/- 0.9” for “+/- 1.0”; format: functional; settings: route subcutaneous
Staphylococcus aureus [12] = test: Antibacterial activity against methicillin-resistant Staphylococcus aureus COL; format: functional
Staphylococcus aureus [13] = test: as §1, with “vegetation” for “kidney”, “30” for “18”, “12” for “24”, “8.4” for “4.4”, “0.7” for “1.0”; format: functional
[14] = Half life in Staphylococcus aureus COL infected New Zealand White rabbit aortic valve endocarditis model at 30 mg/kg, iv dosed every 12 hrs for 4 days; format: ADME, organism-based, Oryctolagus cuniculus; design: dose 30 mg/kg, route intravenous; settings: in vivo
Staphylococcus aureus [15] = test: as §1, with “30” for “18”, “12” for “24”; format: functional
Staphylococcus aureus [16] = test: as §1, with “spleen” for “kidney”, “30” for “18”, “12” for “24”, “5.1” for “4.4”, “0.9” for “1.0”; format: functional
Oryctolagus cuniculus [17] = test: Plasma concentration in Staphylococcus aureus COL infected New Zealand White rabbit aortic valve endocarditis model at 30 mg/kg, iv dosed every 12 hrs for 4 days; format: ADME, organism-based; design: dose 30 mg/kg, route intravenous; settings: in vivo
How it was run: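 Plasma was drawn 1 h after dosing from at least 3 rabbits and assayed by HPLC. Each value averages two determinations, read from plasma standard curves. The detection limit was ≤0.5 μg/ml.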

Question: For `CCCCCCCCCC(=O)N[C@@H](Cc1c[nH]c2ccccc12)C(=O)N[C@H](CC(N)=O)C(=O)N[C@@H](CC(=O)O)C(=O)N[C@@H]1C(=O)NCC(=O)N[C@@H](CCCN)C(=O)N[C@@H](CC(=O)O)C(=O)N[C@H](C)C(=O)N[C@@H](CC(=O)O)C(=O)NCC(=O)N[C@H](CO)C(=O)N[C@@H]([C@H](C)CC(=O)O)C(=O)N[C@@H](CC(=O)c2ccccc2N)C(=O)O[C@@H]1C`, which log10CFU/g (Staphylococcus aureus [1]) is on record?
Answer: 2.6

Question: And the log10CFU/g (Staphylococcus aureus [2])?
Answer: 2.3

Question: And the log10CFU/g (Staphylococcus aureus [3])?
Answer: 3.6

Question: Which Cp (Oryctolagus cuniculus [4]) does the source give for `Nc1nc(/C(=N/O)C(=O)N[C@@H]2C(=O)N3C(C(=O)O)=C(/C=C4\CCN([C@@H]5CCNC5)C4=O)CS[C@H]23)ns1` [CEFTOBIPROLE] here?
Answer: 14400 ng/mL

Question: And the log10CFU/g (Staphylococcus aureus [5])?
Answer: 2.1

Question: What about the log10CFU/g (Staphylococcus aureus [6]) of the same molecule?
Answer: 1.7

Question: What about the log10CFU/g (Staphylococcus aureus [7]) of the same molecule?
Answer: 1.8

Question: What does the source list for `CC(=O)NC[C@H]1CN(c2ccc(N3CCOCC3)c(F)c2)C(=O)O1` [LINEZOLID]?
Answer: Cp (Oryctolagus cuniculus [8]): 28200 ng/mL; log10CFU/g (Staphylococcus aureus [9]): 5.9; log10CFU/g (Staphylococcus aureus [10]): 2.5; log10CFU/g (Staphylococcus aureus [11]): 2.9

Question: For `CCOc1ccc2ccccc2c1C(=O)N[C@@H]1C(=O)N2[C@@H]1SC(C)(C)[C@@H]2C(=O)O` [NAFCILLIN], which MIC (Staphylococcus aureus [12]) is on record?
Answer: 256 µg/mL (≈ 618 µM)

Question: With `CN[C@H](CC(C)C)C(=O)N[C@H]1C(=O)N[C@@H](CC(N)=O)C(=O)N[C@H]2C(=O)N[C@H]3C(=O)N[C@H](C(=O)N[C@H](C(=O)O)c4cc(O)cc(O)c4-c4cc3ccc4O)[C@H](O)c3ccc(c(Cl)c3)Oc3cc2cc(c3O[C@@H]2O[C@H](CO)[C@@H](O)[C@H](O)[C@H]2O[C@H]2C[C@](C)(N)[C@H](O)[C@H](C)O2)Oc2ccc(cc2Cl)[C@H]1O` [VANCOMYCIN] as the molecule, how does the log10CFU/g (Staphylococcus aureus [13]) read?
Answer: 5.9

Question: And the half-life [14]?
Answer: 1.33 h

Question: And the log10CFU/g (Staphylococcus aureus [15])?
Answer: 3.1

Question: And the log10CFU/g (Staphylococcus aureus [16])?
Answer: 3.3

Question: And the Cp (Oryctolagus cuniculus [17])?
Answer: 34000 ng/mL
